Measurements collected from several papers.
Each line is one published result; the experiments were not run side by side.

For Cc1cc(Nc2cccc(Cl)c2)n2nc(C(C)(F)F)nc2n1, the solubility was 77 to 150 µM (nephelometry; aqueous buffer; pH 6.5).
With CNC(=O)c1ccc(N(Cc2ccc(C3CCCCC3)cn2)C(=O)[C@H]2CCN2S(=O)(=O)c2c(F)c(F)c(F)c(F)c2F)cc1O the solubility was 131 µg/mL (simulated intestinal fluid).
O=C(CCCCCCC(=O)Nc1ccccc1)NO gave a solubility of 160 µg/mL (HPLC; water; 48 h, pH 6, 25 °C).
Cc1cc(Nc2ccc(C(F)(F)F)cc2)n2nc(CCO)nc2n1 has a solubility of 19 to 37 µM (nephelometry; aqueous buffer; pH 6.5).
Fc1ccc(-c2nc3c(C4CCNCC4)nccc3[nH]2)cc1F gave a solubility of greater than 200 µM (shake flask; aqueous buffer; pH 6.5).
The solubility of CC(=O)N[C@@H](CC(N)=O)C(=O)N[C@@H](CC(N)=O)C(=O)N[C@@H](CC(C)C)C(=O)N[C@H]1CSSC[C@@H](C(=O)N[C@H](C(N)=O)[C@@H](C)O)NC(=O)[C@H](CCCNC(=N)N)NC(=O)[C@H](Cc2c[nH]cn2)NC(=O)[C@H](C)NC(=O)CNC(=O)[C@H](Cc2c[nH]c3ccccc23)NC(=O)[C@H](CC(=O)O)NC(=O)[C@H](CCC(N)=O)NC(=O)[C@H](Cc2c[nH]c3ccccc23)NC(=O)[C@H](C(C)C)NC1=O is reported as 3920 µg/mL (PBS; pH 7.4).
For CN1CCN(CC2CCN(c3nccc4[nH]c(-c5cccc(OC(F)(F)F)c5)nc34)CC2)CC1, the solubility was greater than 200 µM (shake flask; aqueous buffer; pH 6.5).
Brc1ccc2c(c1)nc(C1CCNCC1)n2Cc1ccccc1 has a solubility of 110 µM (shake flask; aqueous buffer; 20 h, pH 6.5, 25 °C).
O=C(Nc1c2c(cc3c1CCC3)CCC2)NS(=O)(=O)/C=C/c1nccs1 has a solubility of 11.2 µg/mL (water; 24 h, 37 °C).
CCn1c(-c2nc3cc(C(=O)N4CCC[C@@H](N)C4)cc(OC)c3n2C)cc2cccnc21 has a solubility of 396 µM (aqueous buffer).
The solubility of COc1c(Cl)cccc1Nc1nc(NCc2ccccc2)c2ccccc2n1 is reported as 0.06 µg/mL (aqueous buffer; pH 7.4).
Cc1ccc(S(=O)(=O)NCc2ccc(C(=O)NCCN(Cc3ccccc3)C(C)C)cc2)cc1 gave a solubility of 0.12 µg/mL (aqueous buffer; pH 6.2).
With CCOc1ccc2cc(-c3nn(CC4CC4)c(N)c3C(N)=O)cnc2c1 the solubility was 26.5 µM (PBS; pH 6.5, 25 °C).
COc1cccc2c(NCc3ccccc3)nc(-n3c(=O)oc4ccccc43)nc12 gave a solubility of less than 0.01 µg/mL (aqueous buffer; pH 6.2).
CC(C)[C@@H]1CC[C@@H](C)CC1=O gave a solubility of 3000 µM (PBS; 48 h, pH 7.4, 25 °C).
With Cc1cc(F)cc(Nc2nc(NCc3ccccc3)c3ccccc3n2)c1 the solubility was less than 0.01 µg/mL (aqueous buffer; pH 6.2).
The solubility of CC(C)c1cccc2c(-c3ccccc3)cc(-c3ccc(-c4ccc(C(=O)O)cc4)[nH]3)nc12 is reported as 71.6 µM (PBS; pH 7.4).
For CC[C@H](C)[C@H](NC(=O)[C@H](Cc1ccccc1)NC(=O)[C@H](Cc1ccc(O)cc1)NC(=O)[C@@H]1CCCN1C(=O)[C@@H](N)Cc1ccc(O)cc1)C(=O)N1CCC[C@H]1C(=O)N[C@H](CCCCN)C(=O)NCC(=O)N[C@H](CCCCN)C(=O)NCC(=O)N[C@@H](CCC(=O)O)C(=O)N[C@H](C(=O)N[C@@H](CC(N)=O)C(=O)N[C@@H](CC(C)C)[C@@H](O)CC(=O)N[C@H](C(=O)N[C@@H](C)C(=O)N[C@@H](CCC(=O)O)C(=O)N1CCC[C@@H]1C(=O)N[C@@H](CCCCNC(=O)CCC(=O)O[C@H]1CC[C@@]2(C)C(=CC[C@H]3[C@@H]4CC[C@H]([C@H](C)CCCC(C)C)[C@@]4(C)CC[C@@H]32)C1)C(N)=O)C(C)C)C(C)C, the solubility was greater than 718 µg/mL (aqueous buffer; pH 6.5).
CCc1cc(O)ccc1-c1ccc2c(-c3nc4c([nH]3)CN(C(C)C)[C@H](C(=O)N3CC(N(C)C)C3)C4)n[nH]c2c1 has a solubility of 13 µM (aqueous buffer).
The solubility of O=C(Nc1cc(F)ccc1C(=O)O)c1ccc(-c2ccccc2)cc1 is reported as 5 µM (shake flask; aqueous buffer; 24 h, pH 6.5, 25 °C).
For CC(C)CC(=O)N1CCC[C@H](COc2cccc3c2C(N)=NS(=O)(=O)[N-]3)C1.[Na+], the solubility was 217000 µM (ethanol).
For COc1cccc(OC)c1-c1nc(C(=O)N[C@@H](CC(C)C)C(=O)O)cn1-c1cccc2ccccc12, the solubility was 103 µg/mL (aqueous buffer; pH 5).
The solubility of COc1cccc2c(NCc3ccccc3)nc(N3CCNc4ccccc43)nc12 is reported as 0.3 µg/mL (aqueous buffer; pH 7.4).
COC(=O)[C@H]1[C@H]2C[C@@H]3c4[nH]c5cc(OC)ccc5c4CCN3C[C@H]2C[C@@H](OC(=O)c2cc(OC)c(OC)c(OC)c2)[C@@H]1OC has a solubility of less than 5 µM (shake flask; PBS; 24 h, pH 6.5, 25 °C).
With Brc1ccccc1CNc1nc(NCc2ccccc2)c2ccccc2n1 the solubility was 0.24 µg/mL (aqueous buffer; pH 6.2).
For CC(C(=O)O)c1ccc(-c2ccccc2)c(F)c1 (centres unmarked), the solubility was 4490 µg/mL (PBS; pH 7.4).
O=C1NCCc2nc(OCc3cccc(F)c3)ccc21 has a solubility of 114 µM (FaSSIF; 24 h, pH 7.2).
The solubility of Clc1ccc2c(c1)nc(C1CCNCC1)n2Cc1ccccc1 is reported as 125 µM (shake flask; aqueous buffer; 20 h, pH 6.5, 25 °C).
CC(C)(C)n1nc(-c2cnc3cc(OC4CCC4)ccc3c2)c(C(N)=O)c1N has a solubility of 3.7 µM (PBS; pH 6.5, 25 °C).
CC(C)C[C@H](NC(=O)[C@H](Cc1ccccc1)NC(=O)c1cnccn1)B(O)O has a solubility of 50 µM (nephelometry; aqueous buffer; pH 6.8).
The solubility of COc1cccc(OC)c1-c1nc(C(=O)N[C@@H](CC(C)C)C(=O)O)cn1-c1ccnc2cc(Cl)ccc12 is reported as greater than 52 µg/mL (aqueous buffer; pH 6.2).
With CN1CCC(N2CCN(c3nccc4[nH]c(-c5ccc(F)c(F)c5)nc34)CC2)CC1 the solubility was greater than 200 µM (shake flask; aqueous buffer; pH 6.5).
OCCOc1cccc2c(NCc3ccccc3)nc(N3CCOc4ccccc43)nc12 gave a solubility of 0.48 µg/mL (aqueous buffer; pH 6.2).
CCCCOC(=O)c1ccc(O)cc1 gave a solubility of 310 µg/mL (PBS; pH 7.4).
For COc1ccc(Nc2nc(NCc3ccccc3)c3ccccc3n2)cc1F, the solubility was 3.4 µg/mL (aqueous buffer; pH 5).
The solubility of COc1ccc(C2CC(=O)c3c(O)cc(O)cc3O2)cc1O (centres unmarked) is reported as 15.7 µg/mL (shake flask; water; 24 h, 25 °C).
For Cc1ccc(Nc2nc(NCc3ccccc3)c3ccccc3n2)cc1F, the solubility was 0.04 µg/mL (aqueous buffer; pH 6.2).
The solubility of [Cl-].c1ccc2nc(Cn3c[n+](Cc4ccc5ccccc5n4)c4ccccc43)ccc2c1 is reported as greater than 500 µg/mL (water).
CCOc1ccc2cc(-c3nn(C4CCC4)c(N)c3C(N)=O)cnc2c1 has a solubility of 10.9 µM (PBS; pH 6.5, 25 °C).
O=C(Nc1cc(F)c(F)c(F)c1)c1ccc(F)c(S(=O)(=O)NCc2cccc(B(O)O)c2)c1 gave a solubility of 174 µg/mL (aqueous buffer; pH 2).
The solubility of CC(C)(C)n1nc(-c2cnc3cc(F)ccc3c2)c(C(N)=O)c1N is reported as greater than 100 µM (PBS; pH 6.5, 25 °C).
With N=C(N)NCc1ccc(NC(=O)c2ccc(C(=O)Nc3ccc(C4=CCN(C(=N)N)CC4)cc3)cc2)cc1 the solubility was 171 µg/mL (shake flask; aqueous buffer; pH 7.4).
The solubility of COc1cc(OC)cc(N(CCNC(C)C)c2ccc3ncc(-c4cnn(C)c4)nc3c2)c1 is reported as 23200 µg/mL (aqueous buffer; pH 3.96).
The solubility of CCC(F)(F)c1nc2nc(C)cc(Nc3ccc(C(F)(F)F)cc3)n2n1 is reported as 17 to 34 µM (nephelometry; aqueous buffer; pH 6.5).
With Cl.c1ccc(Cn2c(N3CCNCC3)nc3cc(-c4ccccc4)ccc32)cc1 the solubility was 25 µM (shake flask; aqueous buffer; 20 h, pH 6.5, 25 °C).
For CCc1nc2nc(C)cc(Nc3ccc(S(F)(F)(F)(F)F)cc3)n2n1, the solubility was 34 to 66 µM (nephelometry; aqueous buffer; pH 6.5).
With CCOC(=O)C1=C(C)NC(C)=C(C(=O)OC)C1c1cccc([N+](=O)[O-])c1 (centres unmarked) the solubility was 8 µg/mL (FaSSIF; 24 h, pH 7.4, 37 °C).
